Measurements as given in ChEMBL document CHEMBL1126147 (J Med Chem, 1992).
The source made the active and inactive calls. No cut-off for these calls is given here.

Key:
[1] = target: T1, Aldo-keto reductase family 1 member B1 (Homo sapiens, UniProt P15121); assay: In vitro inhibitory activity against aldose reductase isolated from human placenta
Rattus norvegicus [2] = assay: In vivo inhibition of sorbitol accumulation in the sciatic nerve in streptozotocin induced diabetic rat model at a concentration of 25 mg/kg; NS=not significant; assay type: functional, organism-based; set-up: dose 25 mg/kg
In short: (§1)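 Rats (n = 4) were made diabetic with a single iv dose of streptozotocin (86 mg/kg). Compound was given by oral gavage at 4, 7 and 24 h. Animals were killed at 27 h and sciatic nerve sorbitol measured. Percent inhibition is relative to untreated diabetic rats (n = 4), with significance by Student's t test (p < 0.05).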

Rattus norvegicus [3] = assay: In vivo inhibition of sorbitol accumulation in the sciatic nerve in streptozotocin induced diabetic rat model at a concentration of 10 mg/kg; NS=not significant; assay type: functional, organism-based; set-up: dose 10 mg/kg; in short: as §1
Rattus norvegicus [4] = assay: In vivo inhibition of sorbitol accumulation in the sciatic nerve in streptozotocin induced diabetic rat model at a concentration of 10 mg/kg; assay type: functional; in short: as §1
[5] = target: T1, Aldo-keto reductase family 1 member B1; assay: In vitro inhibitory activity against aldose reductase isolated from human placenta at 10e-5 M
In short: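 Aldose reductase purified from human placenta; DL-glyceraldehyde as substrate with NADPH as cofactor; enzyme inhibition measured in vitro.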

Rattus norvegicus [6] = assay: In vivo inhibition of sorbitol accumulation in the sciatic nerve in streptozotocin induced diabetic rat model at a concentration of 25 mg/kg; assay type: functional; in short: as §1
Rattus norvegicus [7] = assay: In vivo inhibition of sorbitol accumulation in the sciatic nerve in streptozotocin induced diabetic rat model at a concentration of 100 mg/kg; assay type: functional; in short: as §1

Row | IC50 [1] [nM] | SMILES | further results
1 | 3200 | O=C(O)Cc1nn(Cc2nc(-c3ccccc3)co2)c(=O)c2ccccc12 | 
2 | 50 | O=C(O)Cc1nn(C/C(S)=N/c2cccc(Cl)c2)c(=O)c2ccccc12 | 
3 | 13 | O=C(O)Cc1nn(CC(=O)Nc2cccc(Cl)c2)c(=O)c2ccccc12 | 
4 | 420 | O=C(O)Cc1nn(Cc2cc3cccnc3s2)c(=O)c2ccccc12 | inhibition (Rattus norvegicus [2]): inactive
5 | 156 | O=C(O)Cc1nn(Cc2nc(-c3ccccn3)no2)c(=O)c2ccccc12 | inhibition (Rattus norvegicus [3]): inactive
6 | 1000 | O=C(O)Cc1nn(Cc2cc3cc(Br)ccc3s2)c(=O)c2ccccc12 | 
7 | 170 | O=C(O)Cc1nn(CC(=O)Nc2cc(F)cc(F)c2O)c(=O)c2ccccc12 | 
8 | 1100 | O=C(O)Cc1nn(CC(=O)Nc2cc(C(F)(F)F)cc(C(F)(F)F)c2)c(=O)c2ccccc12 | 
9 | 1100 | O=C(O)Cc1nn(Cc2nc(-c3ccccc3Cl)ns2)c(=O)c2ccccc12 | 
10 | 150 | O=C(O)Cc1nn(Cc2cc3cc(Cl)ccc3o2)c(=O)c2ccccc12 | 
11 | 8200 | O=C(O)Cc1nn(Cc2csc(-c3ccccc3)n2)c(=O)c2ccccc12 | 
12 | 200 | O=C(O)Cc1nn(CC(=O)Nc2cc(C(F)(F)F)ccc2O)c(=O)c2ccccc12 | 
13 | 37 | O=C(O)Cc1nn(Cc2cn3ccc(Cl)cc3n2)c(=O)c2ccccc12 | 
14 | 670 | O=C(O)Cc1nn(Cc2cc(-c3ccccc3)ns2)c(=O)c2ccccc12 | 
15 | 10000 | O=C(O)Cc1nn(Cc2csnc2-c2ccccc2)c(=O)c2ccccc12 | 
16 | 64 | Cc1ccccc1-c1noc(Cn2nc(CC(=O)O)c3ccccc3c2=O)n1 | inhibition (Rattus norvegicus [3]): inactive
17 | 6.5 | O=C(O)Cc1nn(Cc2nc(-c3ccccc3Br)no2)c(=O)c2ccccc12 | inhibition in vivo at 10 mg/kg (Rattus norvegicus [4]): 27%
18 | 460 | O=C(O)Cc1nn(Cc2csc(-c3ccccc3F)n2)c(=O)c2ccccc12 | 
19 | 89 | O=C(O)Cc1nn(Cc2nc3ccccc3o2)c(=O)c2ccccc12 | 
20 | 3.2 | O=C(O)Cc1nn(Cc2nc3cc(F)cc(F)c3o2)c(=O)c2ccccc12 | inhibition in vivo at 10 mg/kg (Rattus norvegicus [4]): 78%
21 | 4500 | O=C(O)Cc1nn(Cc2nc(-c3ccccc3)c(-c3ccccc3)o2)c(=O)c2ccccc12 | 
22 |  | COc1cc(NC(=O)Cn2nc(CC(=O)O)c3ccccc3c2=O)cc(OC)c1OC | inhibition [5]: 20%

Row | IC50 [1] [nM] | SMILES | further results
23 | 31 | O=C(O)Cc1nn(Cc2nc3cc(C(F)(F)F)ccc3o2)c(=O)c2ccccc12 | inhibition in vivo at 10 mg/kg (Rattus norvegicus [4]): 32%
24 | 3100 | O=C(O)Cc1nn(Cc2nnc(-c3ccccc3)o2)c(=O)c2ccccc12 | 
25 | 430 | O=C(O)Cc1nn(CC(=O)Nc2ccccc2Cl)c(=O)c2ccccc12 | 
26 | 870 | O=C(O)Cc1nn(Cc2cc3ccccc3[nH]2)c(=O)c2ccccc12 | 
27 | 2200 | O=C(O)Cc1nn(Cc2nc(-c3ccccc3)ns2)c(=O)c2ccccc12 | 
28 | 22 | O=C(O)Cc1nn(CC(=O)Nc2cccc(F)c2)c(=O)c2ccccc12 | 
29 | 28 | O=C(O)Cc1nn(Cc2noc(-c3ccccc3Cl)n2)c(=O)c2ccccc12 | 
30 | 4900 | O=C(O)Cc1nn(CC(=O)Nc2ccccc2)c(=O)c2ccccc12 | 
31 | 4600 | O=C(O)Cc1nn(Cc2nc(-c3ccc(Br)cc3)no2)c(=O)c2ccccc12 | 
32 | 720 | O=C(O)Cc1nn(Cc2snc3ccccc23)c(=O)c2ccccc12 | 
33 | 5900 | O=C(O)Cc1nn(CC(=O)Nc2ccccc2C(F)(F)F)c(=O)c2ccccc12 | 
34 |  | O=C(O)Cc1nn(Cc2nc3cc(C(F)(F)F)ccc3s2)c(=O)c2ccccc12 [ZOPOLRESTAT] | inhibition in vivo at 10 mg/kg (Rattus norvegicus [4]): 80%
35 | 150 | O=C(O)Cc1nn(Cc2cc3cc(F)ccc3s2)c(=O)c2ccccc12 | inhibition in vivo at 25 mg/kg (Rattus norvegicus [6]): 49%
36 | 540 | O=C(O)Cc1nn(Cc2nc3ccc(Br)cc3o2)c(=O)c2ccccc12 | 
37 | 240 | O=C(O)Cc1nn(Cc2nc(-c3c(F)cccc3Cl)no2)c(=O)c2ccccc12 | 
38 | 27 | O=C(O)Cc1nn(Cc2nc3cc(Br)ccc3o2)c(=O)c2ccccc12 | inhibition in vivo at 10 mg/kg (Rattus norvegicus [4]): 67%
39 | 78 | O=C(O)Cc1nn(Cc2nc3cc(Cl)ccc3o2)c(=O)c2ccccc12 | inhibition in vivo at 10 mg/kg (Rattus norvegicus [4]): 72%
40 | 200 | O=C(O)Cc1nn(CC(=S)Nc2cc(C(F)(F)F)ccc2Br)c(=O)c2ccccc12 | 
41 | 4200 | Cn1c(Cn2nc(CC(=O)O)c3ccccc3c2=O)nc2ccccc21 | 
42 | 34 | O=C(O)Cc1nn(Cc2nc(-c3ccccc3)cs2)c(=O)c2ccccc12 | 
43 | < 10 | O=C(O)Cc1nn(Cc2nc(-c3ccccc3F)no2)c(=O)c2ccccc12 | inhibition in vivo at 25 mg/kg (Rattus norvegicus [6]): 69%
44 | 3000 | O=C(O)Cc1nn(Cc2nc3cc4ccccc4cc3o2)c(=O)c2ccccc12 | 

Row | IC50 [1] [nM] | SMILES | further results
45 | 630 | O=C(O)Cc1nn(Cc2nc(-c3ccc(F)cc3F)no2)c(=O)c2ccccc12 | inhibition in vivo at 25 mg/kg (Rattus norvegicus [6]): 46%
46 | 23 | O=C(O)Cc1nn(Cc2nc(-c3ccccc3Cl)no2)c(=O)c2ccccc12 | inhibition (Rattus norvegicus [3]): inactive; inhibition in vivo at 25 mg/kg (Rattus norvegicus [6]): 75%
47 | 6100 | O=C(O)Cc1nn(Cc2nc3cc(-c4ccccc4)ccc3o2)c(=O)c2ccccc12 | 
48 | 220 | O=C(O)Cc1nn(Cc2nc(-c3ccccc3C(F)(F)F)no2)c(=O)c2ccccc12 | inhibition in vivo at 25 mg/kg (Rattus norvegicus [6]): 60%
49 | 660 | O=C(O)Cc1nn(Cc2ncc(-c3ccccc3)o2)c(=O)c2ccccc12 | 
50 | 19 | O=C(O)Cc1nn(Cc2nc(-c3cccc(F)c3F)no2)c(=O)c2ccccc12 | inhibition in vivo at 25 mg/kg (Rattus norvegicus [6]): 89%
51 | 250 | O=C(O)Cc1nn(Cc2cc3cc(Cl)ccc3s2)c(=O)c2ccccc12 | 
52 | 2200 | O=C(O)Cc1nn(CC(=O)Nc2cc(C(F)(F)F)cc(C(F)(F)F)c2Br)c(=O)c2ccccc12 | 
53 | 110 | O=C(O)Cc1nn(Cc2cc3c(Cl)cccc3s2)c(=O)c2ccccc12 | 
54 | 160 | O=C(O)Cc1nn(Cc2nc(-c3ccccc3)no2)c(=O)c2ccccc12 | 
55 | 28 | O=C(O)Cc1nn(CC(=O)Nc2cc(C(F)(F)F)ccc2Br)c(=O)c2ccccc12 | 
56 | 440 | O=C(O)Cc1nn(CC(=O)Nc2ccc(Cl)cc2)c(=O)c2ccccc12 | 
57 | 32 | O=C(O)Cc1nn(Cc2nc3cc(Cl)cc(Cl)c3o2)c(=O)c2ccccc12 | inhibition in vivo at 10 mg/kg (Rattus norvegicus [4]): 63%
58 | 59000 | O=C(O)Cc1nn(Cc2ccc3ccccc3n2)c(=O)c2ccccc12 | 
59 | 470 | O=C(O)Cc1nn(Cc2noc(-c3ccccc3C(F)(F)F)n2)c(=O)c2ccccc12 | 
60 | 470 | COc1ccccc1-c1noc(Cn2nc(CC(=O)O)c3ccccc3c2=O)n1 | inhibition (Rattus norvegicus [2]): inactive
61 | 120 | O=C(O)Cc1nn(Cc2cc3ccccc3s2)c(=O)c2ccccc12 | inhibition in vivo at 100 mg/kg (Rattus norvegicus [7]): 77%
62 | 2100 | O=C(O)Cc1nn(CC(=O)Nc2ccc(C(F)(F)F)cc2)c(=O)c2ccccc12 | 
63 | 19 | O=C(O)Cc1nn(CC(=O)Nc2cccc(C(F)(F)F)c2)c(=O)c2ccccc12 | 
64 | 52 | O=C(O)Cc1nn(C/C(S)=N/c2cccc(C(F)(F)F)c2)c(=O)c2ccccc12 | 
65 | 2200 | O=C(O)Cc1nn(Cc2cc3cc([N+](=O)[O-])ccc3s2)c(=O)c2ccccc12 | inhibition (Rattus norvegicus [3]): inactive
